KDM4C inh: KDM4C (human) demethylase inhibition; Q9H3R0; GST-KDM4C 2-372, H3K9me3 peptide, LANCE TR-FRET; inhibition, % at 12.5 µM; actives 0.15% (n = 96,000); AID 720574;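 active = mean replicate inhibition above about 25%, with at least 55% of replicates also reaching it, limit read from the data, passing the limit was not always enough; inconclusive = only one of those two conditions met; inactive = neither condition met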
Target sequence (Q9H3R0 2-372 limits assumed): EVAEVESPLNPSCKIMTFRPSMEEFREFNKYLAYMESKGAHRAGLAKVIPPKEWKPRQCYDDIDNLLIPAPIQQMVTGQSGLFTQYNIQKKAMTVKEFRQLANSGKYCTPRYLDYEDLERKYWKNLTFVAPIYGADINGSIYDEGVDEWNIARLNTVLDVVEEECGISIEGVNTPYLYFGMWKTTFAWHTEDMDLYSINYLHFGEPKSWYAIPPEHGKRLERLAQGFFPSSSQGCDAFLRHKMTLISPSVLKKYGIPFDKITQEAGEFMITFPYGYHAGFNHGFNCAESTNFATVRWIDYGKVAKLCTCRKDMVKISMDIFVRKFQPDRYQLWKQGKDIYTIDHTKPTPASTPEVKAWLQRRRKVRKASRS
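System: N-terminal GST-fused human GASC-1 (KDM4C) fragment, residues 2-372; amount: enzyme final amount 10 nM; incubation: reaction 30 min RT, detection step 1 h RT; medium: HEPES buffer, pH 7.5, plus ascorbate; technique: LANCE TR-FRET, Eu antibody, ULight-streptavidin, EDTA, ex 340 nm, em 618/671 nm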
Pf Dd2 inh: P. falciparum Dd2 growth inhibition; SYBR Green, 72 h; stronger effect = lower value; activity change, % at 10 µM; actives 2.3% (n = 94,000); in the data active = activity change below about -80%; inconclusive = no clear call, values can overlap the other calls
IDH1 R132H inh: inhibitors of human IDH1 R132H; inhibition, % at 10 µM; IDH1 R132H reductase, diaphorase/resazurin fluorescence, 60 min; O75874; actives 0.18% (n = 70,000); in the data active = inhibition above about 34%; inconclusive = no clear call, values can overlap the other calls; inactive = below about 11%
T cruzi growth: blocks T. cruzi growth in NIH3T3 culture; actives 5.9% (n = 77,000); T. cruzi beta-gal in NIH3T3, GalScreen luminescence, 90 h; inhibition, % at 8.34 µM;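 active = mean inhibition above about 93%, with at least 55% of replicates each passing it, limit read from the data, passing the limit was not always enough; inconclusive = only one of those two conditions holds; inactive = neither condition holds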
Numbers stand for hits; 0 = inactive; ? = inconclusive; - = no result shown. The list is not random: actives were taken first. Their share in the collection is about 5.8%.

SMILES	KDM4C inh	Pf Dd2 inh	IDH1 R132H inh	T cruzi growth
COc1ccc2c3c([nH]c2c1)[C@@H](CO)N(C(=O)Nc1ccc(F)cc1)CC31CCN(S(=O)(=O)c2ccccc2)CC1	0	-84	-	-
O=C(c1cccc(F)c1)N1CC[C@H]2[C@H](CO)Nc3ccc(C#Cc4cccc(F)c4)cc3[C@H]21	0	-83.7	-	-
C[C@@H]1CN([C@H](C)CO)C(=O)c2cc(NC(=O)CCC(F)(F)F)ccc2O[C@@H](C)CCCCO[C@@H]1CN(C)S(=O)(=O)c1cccs1	0	-84.7	0	0
Cc1cc(NC(=O)C(=O)NCCCN2CCOCC2)ccc1Br	-	-	0	-
C[C@@H]1CN([C@@H](C)CO)S(=O)(=O)c2ccc(-c3cccc(C#N)c3)cc2O[C@H]1CN(C)Cc1cccc(F)c1	-	-84	0	0
CO[C@@H]1CN(C)C(=O)c2cc(NC(=O)c3nc4ccccc4s3)ccc2OC[C@@H](C)N(Cc2ccccc2)C[C@H]1C	0	-85.5	0	-
C[C@@H]1CN([C@H](C)CO)S(=O)(=O)c2ccc(C#Cc3ccccn3)cc2O[C@H]1CN(C)C	0	0	0	-
O=C(C1CC1)N1CC(=O)N2[C@H](CO)[C@@H](c3ccc(C#CCc4ccccc4)cc3)[C@@H]2C1	0	-87.5	-	-
C[C@@H]1CN([C@@H](C)CO)C(=O)c2c(c3ccccc3n2C)-c2ccccc2CO[C@@H]1CN(C)Cc1ccccc1C(F)(F)F	0	-87	-	-
Cc1oc(S(=O)(=O)N2CCOCC2)cc1-c1nc(-c2ccc(C(C)(C)C)cc2)no1	-	-	0	-
C[C@@H]1CN([C@@H](C)CO)C(=O)c2cc(NC(=O)Nc3ccc(C(F)(F)F)cc3)ccc2O[C@@H](C)CCCCO[C@@H]1CN(C)CC1CCCCC1	0	0	0	100
C[C@@H]1CN([C@H](C)CO)C(=O)c2ccccc2-c2ccccc2CO[C@@H]1CN(C)Cc1ccc(-c2ccccc2)cc1	0	-83	-	-
COc1ccc(C)cc1NC(=O)CN(c1ccc(Br)c(C)c1)S(C)(=O)=O	-	-	0	-
COc1cccc(NC(=O)N(C)C[C@H]2Oc3cc(C#Cc4ccc(F)cc4)ccc3S(=O)(=O)N([C@H](C)CO)C[C@H]2C)c1	0	0	0	0
O=C(O)CNC(=O)CN1C(=O)c2ccccc2C1=O	-	-	0	-
O=C(COc1ccccc1[N+](=O)[O-])Nc1ccc(N2CCN(C(=O)c3ccco3)CC2)cc1	-	-	0	-
COc1cc(NC(=O)c2ccccc2)c(OC)cc1NC(=O)COc1ccc(Cl)cc1Cl	-	-	0	-
C[C@@H]1CCCCO[C@H](CN(C)C(=O)CCCN(C)C)[C@H](C)CN([C@H](C)CO)C(=O)c2cc(NC(=O)Nc3cccc4ccccc34)ccc2O1	0	-86	-	0
Cc1ccccc1S(=O)(=O)N1[C@H](C#N)[C@H](c2ccc(C#CC3CCCC3)cc2)[C@@H]1CO	0	-90	-	-
C[C@@H]1CN([C@@H](C)CO)C(=O)c2ccccc2-c2ccccc2CO[C@H]1CN(C)Cc1ccccc1C(F)(F)F	0	-89.6	-	-
COc1ccccc1-c1ccc2c(c1)[C@H]1[C@H](CCN1C(=O)C1CCC1)[C@@H](CO)N2	0	0	-	-
CCC(=O)Nc1ccc2c(c1)OC[C@H](C)N(CC1CCOCC1)C[C@H](C)[C@H](OC)CN(C)C2=O	44	0	0	0
CC(=O)N1CC[C@H]2[C@H](CO)Nc3ccc(C#Cc4ccccc4F)cc3[C@H]21	0	0	-	-
COC(=O)CCCCCCC(=O)N/N=C/c1cc2c(cc1Br)OCO2	-	-	0	-
O=S(=O)(c1ccc(F)cc1)N1CCCCN2[C@H](CO)[C@@H](c3ccc(-c4ccccc4F)cc3)[C@H]2C1	-	0	-	0
SMILES	KDM4C inh	Pf Dd2 inh	IDH1 R132H inh	T cruzi growth
O=C(O)c1cc(N(Cc2ccccc2O)Cc2cc(O)ccc2O)ccc1O	-	-	41.2	-
O=C(OCc1nc2ccccc2s1)c1ccc([N+](=O)[O-])cc1	-	-	0	-
C[C@@H]1CN([C@@H](C)CO)C(=O)c2cccc(NC(=O)c3cnccn3)c2O[C@H]1CN(C)Cc1ccc(Cl)c(Cl)c1	0	-83	0	0
O=C(CCCCCC(=O)N/N=C/c1cc(O)ccc1O)NO	-	-	69	-
CC(C)NC(=O)N1[C@H](C#N)[C@H](c2ccc(C#CC3CCCCC3)cc2)[C@@H]1CO	0	-81	-	0
Cc1ccc(S(=O)(=O)N2C[C@H](O)COC[C@@H]3O[C@H](CC(=O)N[C@@H]4CCN(Cc5ccccc5)C4)CC[C@H]32)cc1	0	0	-	0
Cc1ccc(S(=O)(=O)N(C)C[C@@H]2OCCCC[C@H](C)Oc3ccc(NC(=O)NC4CCCCC4)cc3C(=O)N([C@@H](C)CO)C[C@H]2C)cc1	0	0	0	0
C[C@H](CO)N1C[C@H](C)[C@H](CN(C)Cc2ccc(F)cc2)Oc2cc(C#CCN(C)C)ccc2S1(=O)=O	42	0	0	0
O=C(COc1ccc(C(=O)Nc2ccc(F)cc2)cc1)Nc1ccccc1C(F)(F)F	-	-	0	-
COc1ccc2c3c(n(C)c2c1)[C@H](CO)N(Cc1ccccc1F)CC31CCN(CC2CC2)CC1	0	-90	-	-
CCN(CC(=O)Nc1cccc2ccccc12)S(=O)(=O)c1ccc2ccccc2c1	-	-	0	-
COC(=O)C[C@H]1C[C@H]2c3cc(N(C)C)ccc3O[C@H]2[C@H](CO)O1	43.4	0	0	0
O=C(CCSc1nc2ccccc2o1)Nc1ccc(F)cc1	-	-	0	-
CC(C)NC(=O)Nc1ccc2c(c1)C(=O)N(C)[C@H]1CC[C@H](CC(=O)Nc3ccccc3)O[C@H]1CO2	0	-98	-	0
C[C@@H]1CCCCO[C@@H](CN(C)C(=O)Nc2cccc3ccccc23)[C@@H](C)CN([C@H](C)CO)C(=O)c2cc(NC(=O)C3CCCCC3)ccc2O1	0	0	0	0
C[C@@H]1CCCCO[C@H](CN(C)C(=O)Nc2ccc(C(F)(F)F)cc2)[C@@H](C)CN([C@H](C)CO)C(=O)c2cc(NC(=O)c3ccncc3)ccc2O1	-	0	-	0
Cc1ccc(S(=O)(=O)N(C)C[C@@H]2Oc3ccc(NC(=O)CCCCCC(=O)Nc4ccccc4N)cc3C(=O)N([C@@H](C)CO)C[C@@H]2C)cc1	0	-89	0	-
